Bioassay records from PubChem BioAssay.
MrgX1 antagonist = blocks BAM8-22 activation of human MrgX1 receptor | 310,000 compounds, 1.3% hits | B-score at 10 µM | MRGX1-HEK293 calcium flux, Fluo-4, BAM8-22 antagonism; stronger effect = lower value | Q96LB2 | AID 588676;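 active means calcium-response B-score plate-corrected more than 3 library SD below zero, starting fluorescence within 5 deviations, no agonist response on first addition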;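 further: peak minus trough fluorescence over baseline after final BAM8-22 challenge near maximal dose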
Target sequence (Q96LB2 whole entry, looked up): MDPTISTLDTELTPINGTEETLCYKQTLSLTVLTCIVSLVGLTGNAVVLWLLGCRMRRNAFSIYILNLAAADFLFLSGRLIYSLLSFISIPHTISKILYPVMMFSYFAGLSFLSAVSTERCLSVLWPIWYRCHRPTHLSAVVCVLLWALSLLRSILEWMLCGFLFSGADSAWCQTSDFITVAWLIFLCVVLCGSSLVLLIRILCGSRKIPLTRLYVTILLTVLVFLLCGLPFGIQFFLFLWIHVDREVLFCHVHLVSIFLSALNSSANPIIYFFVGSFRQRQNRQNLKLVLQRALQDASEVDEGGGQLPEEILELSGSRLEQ
RGS4 inh = inhibitors of human RGS4; HEK293 M3R/RGS4 inducible, Fluo-4 calcium flux; stronger effect = higher value; triggered by carbachol at its EC20; 310,000 compounds, 0.45% hits; B-score at 10 µM; AID 463165;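 active means B-score, a plate-corrected calcium signal, over three deviations above library mean, with baseline fluorescence within five deviations of library mean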;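 further: RGS4 expression induced by doxycycline in cells with stable M3 receptor; B-score is computed from the integrated fluorescence ratio over baseline after carbachol; higher B-score means a larger calcium signal and so more RGS4 inhibition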
Target sequence (P49798 whole entry, looked up): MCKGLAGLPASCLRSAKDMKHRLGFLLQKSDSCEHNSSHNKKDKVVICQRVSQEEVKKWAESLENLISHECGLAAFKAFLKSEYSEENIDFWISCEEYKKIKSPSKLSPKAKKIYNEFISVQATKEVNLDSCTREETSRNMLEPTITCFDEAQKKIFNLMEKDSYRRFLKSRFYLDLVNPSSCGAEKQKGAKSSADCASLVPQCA
MrgX1 PAM = human MrgX1 positive allosteric modulation, primary screen | Q96LB2 | MrgX1-HEK293, Fluo-4 calcium flux, FDSS; stronger effect = higher value | B-score at 10 µM | 310,000 compounds, 0.63% hits | AID 588675;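 active means plate-corrected calcium response at least 3 library SD above typical, normal starting fluorescence, not activating the receptor alone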;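 further: compound read alongside a low EC10 to EC30 dose of BAM8-22 agonist; peak minus trough fluorescence over baseline measured at the second addition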
RGS4 pot = potentiators or activators of RGS4; HEK293 M3R/inducible RGS4, carbachol calcium flux Fluo4; stronger effect = lower value; B-score at 10 µM; 310,000 compounds, 0.92% hits; AID 463111;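 active means B-score of the integrated calcium signal more than 4 SD below the library mean, with starting fluorescence not abnormally high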;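 further: negative B-score means reduced calcium response which marks RGS4 activation or potentiation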
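Reagent: ECmax carbachol challenge; Test system: M3R-expressing HEK293 line, RGS4 induced by doxycycline; Schedule: overnight RGS4 induction, 30 min dye load 37 °C, 20 min compound RT; Detection: calcium dye Fluo4 fluorescence; Read-out: Agonist-evoked peak-minus-minimum fluorescence over baseline, integrated ratio, B score.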
MrgX1 ag = activates human MrgX1 receptor signaling; 310,000 compounds, 0.44% hits; MrgX1-HEK293 cells, Fluo-4 calcium fluorescence, agonist mode; stronger effect = higher value; AID 588627; B-score at 10 µM; Q96LB2;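 active means calcium response B-score plate-corrected fluorescence ratio at least 3 library SD, with starting fluorescence B-score inside 5 SD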
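Assay system: MrgX1-expressing HEK293 cells / Amount: fifteen thousand cells per well / Doses: test compound in the initial addition of three / Timing: cells plated overnight, dye loaded 0.5 h 37 °C, 0.5 h room temperature / Technique: kinetic calcium dye fluorescence, Fluo-4 NW / Control set: positive and negative controls per plate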
MrgX1 ant reconf = human MrgX1 receptor antagonism, re-confirmation screen; AID 602420; shares compounds with MrgX1 antagonist; MrgX1-HEK293, BAM8-22 calcium flux, Fluo-4; stronger effect = lower value; remaining BAM8-22 calcium response % of control (stronger effect = lower value), % at 10 µM; 2,300 compounds, 19% hits;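 active means remaining agonist calcium response no higher than 100% minus 3 SD of agonist-only control wells, with starting fluorescence near control levels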;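 further: agonist BAM8-22 given at a near maximal EC90 to ECmax level; peak minus minimum fluorescence divided by baseline after agonist addition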
HEK293 Ca flux = counter-screen for MrgX1 antagonists: effect in parental HEK293 cells; shares compounds with MrgX1 antagonist; Fluo-4 calcium fluorescence, FDSS; fluorescence ratio F(max-min)/F0 at 10 µM; 4,000 compounds, 2% hits; AID 624111;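 active means duplicate-averaged calcium fluorescence ratio at least three times the standard deviation of buffer wells, a nonspecific response in parental cells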
HEK293 Ca counter = MrgX1 allosteric activator counter-screen hit in parental HEK293 cells; shares compounds with MrgX1 antagonist; parental HEK293 calcium flux, Fluo-4 fluorescence ratio; stronger effect = higher value; fluorescence ratio F(max-min)/F0 at 10 µM; 4,000 compounds, 0.4% hits;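 active means calcium fluorescence ratio, averaged over duplicates, at least 3 SD of the buffer-well ratio, meaning a nonspecific response in receptor-free cells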;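 further: untransfected parental HEK293 lacking MrgX1 used as counterscreen for MrgX1 allosteric activators; fluorescence change taken during the second addition on a kinetic imager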
HEK293 Ca cntr2 = counter-screen for MrgX1 activators: effect in parental HEK293 cells; fluorescence ratio F(max-min)/F0 at 10 µM; AID 624115; shares compounds with MrgX1 antagonist; Fluo-4 calcium fluorescence (FDSS); stronger effect = higher value; 4,000 compounds, 8.7% hits;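 active means calcium fluorescence ratio at least three times the spread of buffer wells, meaning a non-specific response in parental cells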
* = called active by the depositor; i = inactive; . = no result shown. Most compounds without a hit are left out; they make up all but 3.5% or so of the library.

SMILES	MrgX1 antagonist	RGS4 inh	MrgX1 PAM	RGS4 pot	MrgX1 ag	MrgX1 ant reconf	HEK293 Ca flux	HEK293 Ca counter	HEK293 Ca cntr2
CC1CC(C)CN(S(=O)(=O)CCNC(=O)c2ccccc2)C1 (stereo not given)	i	i	i	i	i	.	.	.	.
COc1ccccc1NS(=O)(=O)c1ccc(-c2cnc(C3CC3)o2)cc1	-5.2*	i	i	i	i	i	i	i	i
O=C(Nc1nc(-c2ccccc2)cs1)c1ccc(=O)[nH]c1	-4.8*	i	i	i	i	i	i	i	i
C#CCOc1ccc(C2C3=C(CCCC3=O)N(CC(=O)O)C3=C2C(=O)CCC3)cc1Br	i	i	i	i	i	.	.	.	.
C=CCn1c(SCC(=O)N2CCc3ccccc3C2)nc2sc(CC)cc2c1=O	i	i	i	i	i	.	.	.	.
CCOC(=O)CSc1nnc(CNC(=O)c2cccc(C)c2)n1C	i	i	i	i	i	.	.	.	.
COc1ccc(C2CC(C(F)(F)F)n3nc(C(=O)O)c(Cl)c3N2)cc1OC (stereo not given)	-4.5*	i	i	i	i	i	i	i	i
CSc1ccccc1OCc1cc(C(=O)N2CCCC(C)C2)no1 (stereo not given)	-5.7*	i	i	i	i	i	i	i	i
Cc1ccc(C)c(S(=O)(=O)N2CCN(C(=O)CSC(=S)N3CCCC3)CC2)c1	-5.3*	i	i	i	i	i	i	i	i
CC(=O)Nc1cccc(NC(=O)Nc2cccc(Cl)c2C)c1	-5.5*	i	i	i	i	i	i	i	i
COC(=O)[C@H](Cc1c[nH]c2ccccc12)NC(=O)NCc1ccc(OC)cc1	i	i	i	i	i	.	.	.	.
CN1C=CC=C/C1=C1\SC(=S)N(c2ccccc2)C1=O	i	i	i	i	i	.	.	.	.
CC(C(=O)N=c1sc2ccccc2n1C)N1C(=O)C2CC=CCC2C1=O (stereo not given)	-4.7*	i	i	i	i	i	i	i	i
COc1ccccc1Nc1nc2ccccc2n1C	-4.8*	i	i	i	i	i	i	i	i
CCCCNC(=S)Nc1ccc(SC(F)F)cc1	-6.9*	i	i	i	i	i	i	i	i
Cc1ccc2sc(-c3ccc(NC(=O)/C=C\C(=O)O)cc3)nc2c1	.	i	.	i	.	.	.	.	.
COc1cccc(-n2nnc3c(=O)n(CC(=O)Nc4cc(C)on4)cnc32)c1	i	i	i	i	i	.	.	.	.
CCOC(=O)C1CCN(C(=O)CCCN2C(=O)c3ccccc3C2=O)CC1	-10*	i	i	i	i	i	i	i	i
CC1=[N+](C)N(c2ccccc2)C(=O)C1N=Cc1ccccc1Cl (stereo not given)	i	i	i	i	i	.	.	.	.
CCOC(=O)c1c(NC(=S)NNS(=O)(=O)c2ccc(Br)cc2)sc2c1CCCCC2	i	i	i	i	i	.	.	.	.
CCC(=O)N1CCC2(CC1)Oc1ccc(F)cc1C(=O)C21CC(c2ccccc2)=NO1 (stereo not given)	i	i	i	i	i	.	.	.	.
COc1c2c(nc3ccccc13)OC(C(C)(O)COC(C)=O)C2 (stereo not given)	-6.5*	i	i	i	i	i	i	i	i
CC1CC(C)CN(S(=O)(=O)CCNC(=O)c2ccc3c(c2)OCO3)C1 (stereo not given)	i	i	i	i	i	.	.	.	.
Cc1ccc(S(=O)(=O)NCCC(=O)OCC(=O)N(Cc2ccccc2)C(C)(C)C)cc1	i	i	i	i	i	.	.	.	.
Cc1ccc(NS(=O)(=O)c2cccc(C(=O)N3CCCCCC3)c2)cc1	-5.5*	i	i	i	i	i	i	i	i
SMILES	MrgX1 antagonist	RGS4 inh	MrgX1 PAM	RGS4 pot	MrgX1 ag	MrgX1 ant reconf	HEK293 Ca flux	HEK293 Ca counter	HEK293 Ca cntr2
CC(C)CC(=O)Nc1c2c(nn1-c1ccc(F)cc1)CSC2	-7.7*	i	i	i	i	i	i	i	i
Cn1c(=O)cc(OCC(=O)NCc2cccs2)c2ccccc21	-7.1*	i	i	i	i	i	i	i	i
CC(=O)c1cc(C#N)c(N2CCOCC2)nc1C	-4.6*	i	i	i	i	i	i	i	i
COc1ccc(C(=O)CC(=O)C(=O)Nc2ccc(OC)c(Cl)c2)cc1	-5.1*	i	i	i	i	i	i	i	i
CC(=O)Nc1ccc(N2CCN(c3ccc(C(F)(F)F)cn3)CC2)nc1	i	i	i	i	i	.	.	.	.
O=C(Nc1nc(-c2cccc([N+](=O)[O-])c2)cs1)C(c1ccccc1)c1ccccc1	i	i	i	i	i	.	.	.	.
Cc1ccc(-n2nc3c(c2NC(=O)C(C)C)CS(=O)(=O)C3)c(C)c1	i	i	i	i	i	.	.	.	.
CCCn1c(N)nc2ccccc21	-5.5*	i	i	i	i	i	i	i	i
CC(=O)NCCc1nc2cc(NC(=O)COc3ccc(C)cc3)ccc2n1C	-6.7*	i	i	i	i	i	i	i	i
COc1ccc(-c2c(C#N)c(N)nc3c2c(=O)n(C)c(=O)n3C)cc1Cl	-8.3*	i	i	i	i	i	i	i	i
Cc1coc2cc3oc(=O)c(Cc4ccccc4)c(C)c3cc12	i	i	i	i	i	.	.	.	.
Cc1ccc(C)c(S(=O)(=O)N2CCN(C(=O)c3cccnc3)CC2)c1	-11*	i	i	i	i	i	i	i	i
NC(=O)CSc1nnc(Cc2ccc3c(c2)OCO3)n1C1CCCCC1	-4.6*	i	i	i	i	i	i	i	55*
CC(=O)c1cn(CC(=O)Nc2ccccc2C(F)(F)F)c2ccccc12	i	i	i	i	i	.	.	.	.
O=C(NCCCN1CCCCCC1)c1ccc2c(Cl)c3c(nc2c1)CCCC3	i	i	i	i	i	.	.	.	.
COc1cccc(CN2CCC(C(=O)N3CCN(c4ccccc4F)CC3)CC2)c1OC	-9.2*	i	i	i	i	i	i	i	i
Oc1c(Cl)cc(Cl)cc1CNn1cnnc1	i	i	i	i	i	.	.	.	.
